≈ marks a conversion by molar mass, not a printed value. Calls of active or inactive are those of the source. The rule behind the calls is not given here.
Experiments:
[1] = system: Staphylococcus aureus; assay: Antibacterial activity against vancomycin-intermediate Staphylococcus aureus isolate 435 infected in neutropenic BALB/c mouse lung infection model assessed as reduction of CFU at 40 mg/kg, sc administered every 12 hrs measured after 48 hrs; also: unit not given here
[2] = system: Staphylococcus aureus; assay: Antibacterial activity against vancomycin-intermediate Staphylococcus aureus isolate 440 (A6298) infected in neutropenic BALB/c mouse lung infection model assessed as reduction of CFU at 40 mg/kg, sc administered every 12 hrs measured after 48 hrs
[3] = system: Staphylococcus aureus; assay: Antibacterial activity against hospital-associated methicillin-resistant Staphylococcus aureus isolate 336 infected in neutropenic BALB/c mouse lung infection model assessed as reduction of CFU at 40 mg/kg, sc administered every 12 hrs measured after 24 hrs; also: unit not given here
[4] = system: Staphylococcus aureus; assay: Antibacterial activity against vancomycin-intermediate Staphylococcus aureus isolate 435 by broth microdilution assay; format: functional
Summary of the method: (§1)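 MIC by broth microdilution using dry-form panels, run in triplicate per isolate; modal MIC reported. Isolates were stored at −80°C in skim milk and subcultured twice on Trypticase soy agar with 5% sheep blood at 35°C before use.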

[5] = system: Staphylococcus aureus; assay: Antibacterial activity against vancomycin-heteroresistant Staphylococcus aureus isolate 443 by broth microdilution assay; format: functional
Summary of the method: as §1

[6] = system: Staphylococcus aureus; assay: Antibacterial activity against vancomycin-heteroresistant Staphylococcus aureus isolate 38 (Mu3) infected in neutropenic BALB/c mouse lung infection model assessed as reduction of CFU at 40 mg/kg, sc administered every 12 hrs measured after 24 hrs
[7] = system: Staphylococcus aureus; assay: Antibacterial activity against vancomycin-intermediate Staphylococcus aureus isolate 440 (A6298) by broth microdilution assay; format: functional
Summary of the method: as §1

[8] = system: Staphylococcus aureus; assay: Antibacterial activity against vancomycin-intermediate Staphylococcus aureus isolate 440 (A6298) infected in neutropenic BALB/c mouse lung infection model assessed as reduction of CFU at 40 mg/kg, sc administered every 12 hrs measured after 24 hrs
[9] = system: Staphylococcus aureus; assay: Antibacterial activity against vancomycin-intermediate Staphylococcus aureus isolate 453 (NRS23) infected in neutropenic BALB/c mouse lung infection model assessed as reduction of CFU at 40 mg/kg, sc administered every 12 hrs measured after 24 hrs; also: unit not given here
[10] = system: Staphylococcus aureus; assay: Antibacterial activity against hospital-associated methicillin-resistant Staphylococcus aureus isolate 412 infected in neutropenic BALB/c mouse lung infection model assessed as reduction of CFU at 40 mg/kg, sc administered every 12 hrs measured after 24 hrs; also: unit not given here
[11] = system: Staphylococcus aureus; assay: Antibacterial activity against vancomycin-intermediate Staphylococcus aureus isolate 454 (NRS404) by broth microdilution assay; format: functional
Summary of the method: as §1

[12] = system: Staphylococcus aureus; assay: Antibacterial activity against hospital-associated methicillin-resistant Staphylococcus aureus isolate 336 infected in neutropenic BALB/c mouse lung infection model assessed as reduction of CFU at 40 mg/kg, sc administered every 12 hrs measured after 48 hrs; also: unit not given here
[13] = system: Staphylococcus aureus; assay: Antibacterial activity against vancomycin-intermediate Staphylococcus aureus isolate 454 (NRS404) infected in neutropenic BALB/c mouse lung infection model assessed as reduction of CFU at 40 mg/kg, sc administered every 12 hrs measured after 24 hrs; also: unit not given here
[14] = system: Staphylococcus aureus; assay: Antibacterial activity against vancomycin-intermediate Staphylococcus aureus isolate 453 (NRS23) infected in neutropenic BALB/c mouse lung infection model assessed as reduction of CFU at 40 mg/kg, sc administered every 12 hrs measured after 48 hrs; also: unit not given here
[15] = system: Staphylococcus aureus; assay: Antibacterial activity against hospital-associated methicillin-resistant Staphylococcus aureus isolate 336 by broth microdilution assay; format: functional
Summary of the method: as §1

[16] = system: Staphylococcus aureus; assay: Antibacterial activity against vancomycin-heteroresistant Staphylococcus aureus isolate 443 infected in neutropenic BALB/c mouse lung infection model assessed as reduction of CFU at 40 mg/kg, sc administered every 12 hrs measured after 48 hrs; also: unit not given here
[17] = system: Staphylococcus aureus; assay: Antibacterial activity against community-associated methicillin-resistant Staphylococcus aureus isolate 156 infected in neutropenic BALB/c mouse lung infection model assessed as reduction of CFU at 40 mg/kg, sc administered every 12 hrs measured after 24 hrs; also: unit not given here
[18] = system: Staphylococcus aureus; assay: Antibacterial activity against hospital-associated methicillin-resistant Staphylococcus aureus isolate 56 (494) by broth microdilution assay; format: functional
Summary of the method: as §1

[19] = system: Staphylococcus aureus; assay: Antibacterial activity against vancomycin-intermediate Staphylococcus aureus isolate 454 (NRS404) infected in neutropenic BALB/c mouse lung infection model assessed as reduction of CFU at 40 mg/kg, sc administered every 12 hrs measured after 48 hrs; also: unit not given here
[20] = system: Staphylococcus aureus; assay: Antibacterial activity against hospital-associated methicillin-resistant Staphylococcus aureus isolate 56 (494) infected in neutropenic BALB/c mouse lung infection model assessed as reduction of CFU at 40 mg/kg, sc administered every 12 hrs measured after 24 hrs; also: unit not given here
[21] = system: Staphylococcus aureus; assay: Antibacterial activity against vancomycin-intermediate Staphylococcus aureus isolate 435 infected in neutropenic BALB/c mouse lung infection model assessed as reduction of CFU at 40 mg/kg, sc administered every 12 hrs measured after 24 hrs; also: unit not given here
[22] = system: Staphylococcus aureus; assay: Antibacterial activity against hospital-associated methicillin-resistant Staphylococcus aureus isolate 152 infected in neutropenic BALB/c mouse lung infection model assessed as reduction of CFU at 40 mg/kg, sc administered every 12 hrs measured after 24 hrs; also: unit not given here
[23] = system: Staphylococcus aureus; assay: Antibacterial activity against hospital-associated methicillin-resistant Staphylococcus aureus isolate 152 by broth microdilution assay; format: functional
Summary of the method: as §1

[24] = system: Staphylococcus aureus; assay: Antibacterial activity against community-associated methicillin-resistant Staphylococcus aureus isolate 145 infected in neutropenic BALB/c mouse lung infection model assessed as reduction of CFU at 40 mg/kg, sc administered every 12 hrs measured after 48 hrs; also: unit not given here
[25] = system: Staphylococcus aureus; assay: Antibacterial activity against community-associated methicillin-resistant Staphylococcus aureus isolate 145 infected in neutropenic BALB/c mouse lung infection model assessed as reduction of CFU at 40 mg/kg, sc administered every 12 hrs measured after 24 hrs; also: unit not given here
[26] = system: Staphylococcus aureus; assay: Antibacterial activity against vancomycin-intermediate Staphylococcus aureus isolate 453 (NRS23) by broth microdilution assay; format: functional
Summary of the method: as §1

[27] = system: Staphylococcus aureus; assay: Antibacterial activity against vancomycin-heteroresistant Staphylococcus aureus isolate 38 (Mu3) by broth microdilution assay; format: functional
Summary of the method: as §1

[28] = system: Staphylococcus aureus; assay: Antibacterial activity against hospital-associated methicillin-resistant Staphylococcus aureus isolate 412 by broth microdilution assay; format: functional
Summary of the method: as §1

[29] = system: Staphylococcus aureus; assay: Antibacterial activity against vancomycin-heteroresistant Staphylococcus aureus isolate 443 infected in neutropenic BALB/c mouse lung infection model assessed as reduction of CFU at 40 mg/kg, sc administered every 12 hrs measured after 24 hrs; also: unit not given here
[30] = system: Staphylococcus aureus; assay: Antibacterial activity against hospital-associated methicillin-resistant Staphylococcus aureus isolate 360 by broth microdilution assay; format: functional
Summary of the method: as §1

[31] = system: Staphylococcus aureus; assay: Antibacterial activity against community-associated methicillin-resistant Staphylococcus aureus isolate 145 by broth microdilution assay; format: functional
Summary of the method: as §1

[32] = system: Staphylococcus aureus; assay: Antibacterial activity against hospital-associated methicillin-resistant Staphylococcus aureus isolate 360 infected in neutropenic BALB/c mouse lung infection model assessed as reduction of CFU at 40 mg/kg, sc administered every 12 hrs measured after 24 hrs
[33] = system: Staphylococcus aureus; assay: Antibacterial activity against community-associated methicillin-resistant Staphylococcus aureus isolate 156 by broth microdilution assay; format: functional
Summary of the method: as §1

SMILES	MIC [4]	MIC [5]	MIC [7]	MIC [11]	MIC [15]	MIC [18]	MIC [23]	MIC [26]	MIC [27]	MIC [28]	MIC [30]	MIC [31]	MIC [33]	other results
CCCCCCCCCCNCCN[C@@]1(C)C[C@H](O[C@H]2[C@H](Oc3c4cc5cc3Oc3ccc(cc3Cl)[C@@H](O)[C@@H](NC(=O)[C@@H](CC(C)C)NC)C(=O)N[C@@H](CC(N)=O)C(=O)N[C@H]5C(=O)N[C@H]3C(=O)N[C@H](C(=O)N[C@H](C(=O)O)c5cc(O)c(CNCP(=O)(O)O)c(O)c5-c5cc3ccc5O)[C@H](O)c3ccc(c(Cl)c3)O4)O[C@H](CO)[C@@H](O)[C@@H]2O)O[C@@H](C)[C@H]1O [TELAVANCIN]	1 µg/mL (≈ 0.57 µM)	0.5 µg/mL (≈ 0.285 µM)	1 µg/mL (≈ 0.57 µM)	1 µg/mL (≈ 0.57 µM)	0.5 µg/mL (≈ 0.285 µM)	0.5 µg/mL (≈ 0.285 µM)	0.25 µg/mL (≈ 0.142 µM)	1 µg/mL (≈ 0.57 µM)	0.5 µg/mL (≈ 0.285 µM)	0.5 µg/mL (≈ 0.285 µM)	0.5 µg/mL (≈ 0.285 µM)	0.5 µg/mL (≈ 0.285 µM)	0.5 µg/mL (≈ 0.285 µM)	Activity [1]: inactive; Activity [2]: Active; Activity [3]: Active; Activity [6]: Active; Activity [8]: Active; Activity [9]: Active; Activity [10]: Active; Activity [12]: inactive; Activity [13]: Active; Activity [14]: Active; Activity [16]: inactive; Activity [17]: Active; Activity [19]: Active; Activity [20]: Active; Activity [21]: Active; Activity [22]: Active; Activity [24]: inactive; Activity [25]: Active; Activity [29]: Active; Activity [32]: Active
CCCCCCCCCC(=O)N[C@@H](Cc1c[nH]c2ccccc12)C(=O)N[C@H](CC(N)=O)C(=O)N[C@@H](CC(=O)O)C(=O)N[C@@H]1C(=O)NCC(=O)N[C@@H](CCCN)C(=O)N[C@@H](CC(=O)O)C(=O)N[C@H](C)C(=O)N[C@@H](CC(=O)O)C(=O)NCC(=O)N[C@H](CO)C(=O)N[C@@H]([C@H](C)CC(=O)O)C(=O)N[C@@H](CC(=O)c2ccccc2N)C(=O)O[C@@H]1C	0.5 µg/mL (≈ 0.309 µM)	0.5 µg/mL (≈ 0.309 µM)	1 µg/mL (≈ 0.617 µM)	1 µg/mL (≈ 0.617 µM)	0.5 µg/mL (≈ 0.309 µM)	0.5 µg/mL (≈ 0.309 µM)	0.5 µg/mL (≈ 0.309 µM)	1 µg/mL (≈ 0.617 µM)	0.5 µg/mL (≈ 0.309 µM)	0.5 µg/mL (≈ 0.309 µM)	0.5 µg/mL (≈ 0.309 µM)	0.5 µg/mL (≈ 0.309 µM)	0.5 µg/mL (≈ 0.309 µM)	
CCC[C@@H]1C[C@@H](C(=O)N[C@@H]([C@H]2O[C@H](SC)[C@H](O)[C@@H](O)[C@H]2O)[C@H](C)Cl)N(C)C1 [CLINDAMYCIN]	≤ 0.5 µg/mL	≥ 8 µg/mL	≥ 8 µg/mL	≤ 0.5 µg/mL	≥ 8 µg/mL	0.25 µg/mL (≈ 0.588 µM)	0.125 µg/mL (≈ 0.294 µM)	≥ 8 µg/mL	≥ 8 µg/mL	≤ 0.5 µg/mL	≥ 8 µg/mL	≥ 8 µg/mL	≤ 0.5 µg/mL	
CN(C)c1cc(NC(=O)CNC(C)(C)C)c(O)c2c1C[C@H]1C[C@H]3[C@H](N(C)C)C(O)=C(C(N)=O)C(=O)[C@@]3(O)C(O)=C1C2=O [TIGECYCLINE]	0.25 µg/mL (≈ 0.427 µM)	0.25 µg/mL (≈ 0.427 µM)	0.125 µg/mL (≈ 0.213 µM)	0.125 µg/mL (≈ 0.213 µM)	0.5 µg/mL (≈ 0.854 µM)	0.5 µg/mL (≈ 0.854 µM)	0.25 µg/mL (≈ 0.427 µM)	0.125 µg/mL (≈ 0.213 µM)	0.5 µg/mL (≈ 0.854 µM)	0.25 µg/mL (≈ 0.427 µM)	0.25 µg/mL (≈ 0.427 µM)	0.25 µg/mL (≈ 0.427 µM)	0.125 µg/mL (≈ 0.213 µM)	
O=C(O)c1cn(C2CC2)c2cc(N3CCNCC3)c(F)cc2c1=O [CIPROFLOXACIN]	≥ 16 µg/mL	≥ 16 µg/mL	≥ 16 µg/mL	≥ 16 µg/mL	≥ 16 µg/mL	0.5 µg/mL (≈ 1.51 µM)	0.5 µg/mL (≈ 1.51 µM)	≥ 16 µg/mL	≥ 16 µg/mL	≥ 16 µg/mL	≥ 16 µg/mL	8 µg/mL (≈ 24.1 µM)	≥ 16 µg/mL	

From ChEMBL document CHEMBL1687804, “Comparative efficacies of human simulated exposures of telavancin and vancomycin against methicillin-resistant Staphylococcus aureus with a range of vancomycin MICs in a murine pneumonia model” (Antimicrob Agents Chemother, 2010)
